Assay outcomes as filed in PubChem.
Shown are actives, neighbours in structure and some others; about 0.64% of the full set was active somewhere.
TNAP inh noacc = inhibitors of human TNAP without phosphate acceptor; P05186; purified TNAP, CDP-star luminescence, 30 min; inhibition, % at 20 µM; actives 0.26% (n = 200,000); AID 1012;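 active = tissue-nonspecific alkaline phosphatase inhibition above about 50% at 20 µM in the single-dose screen, limit read from the data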;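 also: 0% = DMSO negative control and 100% = EDTA positive control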
TNAP act hi DEA = activators of human TNAP at high phosphate acceptor concentration. 200,000 tested, under 10 active. AID 1136. activation factor at 20 µM. purified TNAP, CDP-star luminescence, 1 M DEA, 30 min; hits give high values; 0 = EDTA background, 1 = DMSO-only activity;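 active = activation factor at least 2 at 20 µM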
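Measured by: Luminescent substrate turnover signal | Test system: Human TNAP | Input: TNAP 1/800 final | Dosing: 20 µM single point | Schedule: 30 min, room temperature | Controls: EDTA wells as negative control, DMSO wells as positive control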
TNAP inh hi DEA = TNAP (human) inhibition, high acceptor. P05186. purified TNAP, CDP-star luminescence, 1 M DEA. AID 1135. inhibition, % at 20 µM. actives 0.03% (n = 200,000);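 active = over 50% inhibition of tissue-nonspecific alkaline phosphatase at 20 µM in the single-dose screen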;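 also: plate controls were DMSO wells for no effect and EDTA-quenched wells as full inhibition for full effect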
PMI act satM6P = increases human PMI activity with near-saturating mannose 6-phosphate; coupled PMI enzyme assay, resazurin fluorescence, 20 min; hits give high values; 1 = untreated enzyme, 0 = substrate-free blank; activation factor at 20 µM; actives 0.34% (n = 190,000); AID 1216;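 active = activation factor of 2 or more at 20 µM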
Target sequence (P34949 whole entry, looked up): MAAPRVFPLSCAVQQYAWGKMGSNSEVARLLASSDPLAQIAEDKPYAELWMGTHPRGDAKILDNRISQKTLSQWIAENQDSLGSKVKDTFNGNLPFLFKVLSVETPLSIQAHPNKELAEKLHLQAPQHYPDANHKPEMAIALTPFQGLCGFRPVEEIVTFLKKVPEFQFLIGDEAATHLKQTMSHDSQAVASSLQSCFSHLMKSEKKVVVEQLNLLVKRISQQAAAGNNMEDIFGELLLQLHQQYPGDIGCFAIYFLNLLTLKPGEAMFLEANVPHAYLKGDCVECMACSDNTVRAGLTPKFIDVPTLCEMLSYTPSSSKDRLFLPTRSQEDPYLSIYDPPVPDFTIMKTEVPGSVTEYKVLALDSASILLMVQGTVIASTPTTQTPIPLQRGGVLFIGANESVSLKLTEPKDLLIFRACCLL
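Material: human phosphomannose isomerase with PGI, G6PDH, diaphorase coupling enzymes; amount: PMI at 15 ng/mL final; also added: Mannose-6-phosphate 1.0 mM (near-saturating) plus 0.22 mM NADP+; incubation: enzyme reaction with compound 20 min at room temperature; signal: resorufin fluorescence (Ex 544/Em 590 nm) from resazurin via diaphorase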
PMI activator = increases human mannose-6-phosphate isomerase activity. purified human PMI, coupled resazurin fluorescence, 20 min; hits give high values; 1 = vehicle control, 0 substrate-free wells. activation factor at 20 µM. actives 0.005% (n = 190,000);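 active = activation factor of 2 or more at 20 µM, relative to plate controls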
Numbers without * were called inactive; . = no result given.

SMILES	TNAP inh noacc	TNAP act hi DEA	TNAP inh hi DEA	PMI act satM6P	PMI activator
CN1CCN(/N=C/c2c(O)n(C)c(=O)n(C)c2=O)CC1	-10	1	-4	.	.
COc1ccc2c(c1OC)C(=O)OC2c1c(O)n(Cc2ccc(F)cc2)c(=O)[nH]c1=O (centres undefined)	-11	1	-2	1.1	1.1
Oc1ccc(CC2CC3CCN2CC3)cc1O (centres undefined)	75*	0.9	7	0.7	0.5
ON1C2CCCCC2N(O)C1c1ccccc1F (centres undefined)	-6	1	0	1.3	1.2
COc1ccc(N/N=C/c2c(O)n(-c3ccc(C)c(C)c3)c(=O)[nH]c2=O)cc1	2	1	4	1.2	1.2
C/C(=N\Nc1ccccc1)c1c(O)n(Cc2ccccc2)c(=O)[nH]c1=O	-8	1	1	2.5*	1.6
CC(C)n1nnnc1CN1CCN(C)CC1	-7	1	-3	1	0.9
CCCCC(=O)N/N=C/c1c(O)n(CCc2ccc(OC)c(OC)c2)c(=O)[nH]c1=O	-59	1	2	1	0.8
COC(=O)C1C2c3ccccc3C(c3ccccc32)C1C(=O)OC (centres undefined)	-8	1	0	1.1	1.1
CCCCC(=O)N/N=C/c1c(O)n(CC)c(=S)[nH]c1=O	87*	1.1	-9	1.1	0.8
CCCCC1C(=O)NC(=S)NC1=O	-5	1	1	2*	1.6
Cc1nn(Cc2ccccc2)c(C)c1C=C1C(=O)NC(=S)NC1=O	-2	1	0	2.2*	1.6
Cc1ccc2c(c1)CC1(CN2C)C(=O)NC(=O)N(CCC2=CCCCC2)C1=O (centres undefined)	-5	1.1	-6	2.1*	1.6
CN1C(=O)C(C2c3ccccc3C(=O)N2Cc2ccccc2)C(=O)N(C)C1=O (centres undefined)	-6	1.1	-7	1.4	1.1
C/C(=N\Nc1ccccc1)c1c(O)n(C)c(=O)n(C)c1=O	3	1	1	2.5*	1.6
Cc1cc(C)c(C(=O)CN2CCOCC2)c(C)c1	-13	1	-1	2.1*	1.6
C=CCN1C(=O)NC(=O)/C(=C/C=C/c2ccccc2)C1=O	2	1	-2	1.2	1.2
CC(=NCCCO)c1c(O)n(Cc2ccccc2)c(=O)[nH]c1=O	-10	1	-2	1.1	1
CN(C)c1ccc(/C=C/C=C2/C(=O)NC(=O)N(c3ccccc3)C2=O)cc1	54*	0.5	51*	0.5	0.7
O=C(N/N=C/c1c(O)n(CCC2=CCCCC2)c(=O)[nH]c1=O)c1ccccc1	67*	1	-2	1	1
Cc1cc(C=C2C(=O)NC(=S)NC2=O)c(C)n1C1CCCC1	23	0.9	10	2.1*	1.6
COc1ccc(N/N=C/c2c(O)n(-c3cccc(C)c3)c(=O)[nH]c2=O)cc1	10	1	-4	2.7*	1.7
Nc1ccccc1C(=O)OCc1ccc([N+](=O)[O-])cc1	-6	1	0	0.9	0.9
COc1ccc(/C=C2\C(=O)NC(=S)N(C)C2=O)cc1C	-8	1	-5	2.5*	1.7
CN1C(=O)c2ccccc2NC(=O)C1Cc1ccccc1 (centres undefined)	62*	1	-2	1.1	1.1
CC(C)C[C@H](NC(=O)[C@@H]1CCCN1C(=O)[C@@H](N)Cc1ccc(O)cc1)C(=O)NCC(N)=O	-7	1	-4	0.9	0.9
CCN(CC)S(=O)(=O)c1ccc(C)c(NCC(=O)Nc2ccc(C#N)c(Cl)c2)c1	1	1.1	-7	1	1
O=C(N/N=C/c1c(O)n(CCC2=CCCCC2)c(=S)[nH]c1=O)c1ccccc1	-40	1	0	1.3	1.1
Cc1cccc(N2C(=O)NC(=O)C3(Cc4cc(C)ccc4N(C)C3)C2=O)c1 (centres undefined)	-7	1.1	-5	1.4	1.5
Cc1ccc2c(c1)CC1(CN2C)C(=O)NC(=O)N(C(C)C)C1=O (centres undefined)	-8	1.1	-7	2.1*	1.7
